Hits are enriched below; roughly 1.7% of the tested compounds scored in any of these assays.
SUMO1-SIM PPI: SUMO1-SIM interaction modulation; AID 602429; 0.33% of 360,000 active; inhibition, % at 20 µM; SUMO1 binding to a labelled peptide, TR-FRET, 1 h; in the data active means inhibition above about 37%
STEP inh: inhibitors of human striatal-enriched phosphatase STEP; P54829; recombinant STEP, OMFP fluorogenic substrate, fluorescence; inhibition, % at 20 µM; 0.25% of 360,000 active; AID 588621;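 active means inhibition at 20 µM, scaled per plate between control wells, above about 37%, limit read from the data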
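System: isolated STEP enzyme; schedule: 20 min enzyme reaction at room temperature, protected from light; medium: Bis-Tris buffer pH 6.0, 2.5 mM DTT, 0.005% Tween 20; signal: fluorescence, 480/540 nm; dosing: single compound dose of 20 µM, 1% DMSO final; also added: OMFP substrate, 25 µM final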
LMPTP inh: LMPTP (human) inhibition; inhibition, % at 20 µM; recombinant LMPTP-A, OMFP fluorogenic substrate, fluorescence intensity; 0.22% of 360,000 active; AID 651560;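 active means compounds that cut the enzyme signal by at least half of the control window in the single-dose screen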
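Buffer or medium: Bis-Tris pH 6.0, DTT, detergent; Assay system: LMPTP-A enzyme; Quantity: 0.625 nM enzyme; Detection: endpoint fluorescence intensity; Times: 50 min dark incubation at room temperature; Controls: substrate-only low control, DMSO enzyme-plus-substrate high control; Doses: single 20 µM dose; Read-out: percent inhibition versus substrate-only and uninhibited controls; Reagent: 400 µM OMFP.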
Scp-1 inhibitor: blocks human Scp-1 phosphatase activity. Recombinant Scp1, phosphopeptide, malachite green phosphate absorbance. Q9GZU7. 0.88% of 340,000 active. AID 493091. inhibition, % at 20 µM;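 active means inhibition above about 50% at 20 µM, limit read from the data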
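Test system: SCP-1 phosphatase catalytic domain, residues 76-261 | Compound dosing: One concentration, 20 µM, with 1.0% DMSO | Schedule: 45 min room-temperature reaction, 5 min colour, 30 min stabiliser | Detection: Absorbance at 630 nm | Read-out basis: % inhibition of SCP-1 phosphate liberation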
DNMT1 block: blocks human DNA methyltransferase DNMT1. P26358. DNMT1 molecular beacon, Hinp1I cleavage, fluorescence. inhibition (reported as % activation of signal), % at 10 µM. 0.83% of 360,000 active; in the data active means inhibition above about 50%
Target sequence (P26358 504-1616 limits assumed): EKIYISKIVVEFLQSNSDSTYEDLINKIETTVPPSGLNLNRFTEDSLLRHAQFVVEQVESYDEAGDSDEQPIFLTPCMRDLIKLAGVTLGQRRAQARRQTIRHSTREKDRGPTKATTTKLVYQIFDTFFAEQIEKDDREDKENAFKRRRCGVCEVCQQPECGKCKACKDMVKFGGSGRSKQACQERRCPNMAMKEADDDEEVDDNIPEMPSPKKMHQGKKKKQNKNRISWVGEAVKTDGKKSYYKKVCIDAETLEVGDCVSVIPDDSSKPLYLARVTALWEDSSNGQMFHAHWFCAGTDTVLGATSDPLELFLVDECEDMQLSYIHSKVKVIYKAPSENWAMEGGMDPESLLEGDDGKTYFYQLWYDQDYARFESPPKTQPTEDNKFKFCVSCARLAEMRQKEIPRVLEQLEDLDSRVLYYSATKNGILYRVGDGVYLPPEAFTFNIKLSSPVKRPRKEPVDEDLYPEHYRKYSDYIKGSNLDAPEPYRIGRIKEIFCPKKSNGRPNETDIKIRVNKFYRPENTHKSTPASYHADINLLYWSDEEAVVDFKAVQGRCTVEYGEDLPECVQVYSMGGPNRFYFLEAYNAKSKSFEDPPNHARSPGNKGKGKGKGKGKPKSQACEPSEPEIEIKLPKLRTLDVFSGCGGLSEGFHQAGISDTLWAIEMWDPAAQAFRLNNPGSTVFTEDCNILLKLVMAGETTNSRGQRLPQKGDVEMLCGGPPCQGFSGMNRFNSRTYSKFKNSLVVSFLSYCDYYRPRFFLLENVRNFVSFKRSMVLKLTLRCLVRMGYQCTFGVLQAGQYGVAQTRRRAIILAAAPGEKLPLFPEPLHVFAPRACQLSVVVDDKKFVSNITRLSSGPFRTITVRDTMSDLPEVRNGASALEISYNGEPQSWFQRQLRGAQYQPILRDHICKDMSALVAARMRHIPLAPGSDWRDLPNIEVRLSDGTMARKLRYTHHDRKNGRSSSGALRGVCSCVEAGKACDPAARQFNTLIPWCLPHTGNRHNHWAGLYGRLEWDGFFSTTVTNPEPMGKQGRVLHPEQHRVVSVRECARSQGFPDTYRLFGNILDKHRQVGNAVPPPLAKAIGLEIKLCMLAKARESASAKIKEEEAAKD
DNMT1 interf DR: beacon fluorescence artifact, dose response counter-screen. shares compounds with DNMT1 block. molecular beacon fluorescence, spectral interference counter-screen. IC50, µM. 200 tested, under 10 active. AID 602382; call rule not given here
DNMT1 confirm: DNMT1 inhibition confirmation, single concentration | DNMT1 molecular beacon HinP1I cleavage, fluorescence | inhibition, % at 10 µM | shares compounds with DNMT1 block | 8% of 2,300 active;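 active means average inhibition of at least 30% in the single-concentration confirmation test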
Beacon interf: counter-screen for DNMT1 inhibitors: spectral interference | shares compounds with DNMT1 block | DNMT1 molecular beacon spectral interference counterscreen, fluorescence 485/520 | activation (fluorescence interference), % at 10 µM | 1% of 2,300 active | AID 602387;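 active means activation of at least 30% at 10 µM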;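 further: DNMT1 catalytic domain with a HinP1I cleavage step and a FAM/dabcyl DNA beacon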
Each line names hits and unclear results; the compound was inactive in the other large screens (follow-up assays come after a bar, where shown).

Cc1ccc(C2C(/C=C3/SC(=S)NC3=O)=C(c3cccs3)Oc3ccccc32)cc1 (centres undefined)	DNMT1 block 83 | DNMT1 interf DR inactive | DNMT1 confirm 72 | Beacon interf inactive
O=c1oc2cc(OCc3ccc([N+](=O)[O-])cc3)ccc2c2c1CCCC2	none
CCOc1ccccc1/C=C\c1nc(O)c([N+](=O)[O-])c(=O)[nH]1	none
COc1ccc(CN2CC[C@H]3C=CC[C@@H](C(=O)Nc4ccc(Cl)c(C(F)(F)F)c4)[C@H]3C2=O)cc1OC	none
CCCC(C)c1nc(C(N)=O)c2[nH]c(=O)n(-c3ccc(OC)c(OC)c3)c2n1 (centres undefined)	none
CCc1ccc(-c2nc(NC(=O)c3ccc(OCC(=O)Nc4ccc(F)cc4)c(OC)c3)sc2C)cc1	DNMT1 block 60.8 | DNMT1 confirm inactive | Beacon interf inactive
C=CCOc1ccc(Cl)cc1-c1noc(-c2csc([C@H]3C[C@H](O)[C@@H](CO)O3)n2)n1	none (no result: Scp-1 inhibitor)
CC1(C(=O)NS(=O)(=O)c2ccccc2Cl)CCN1C(=O)c1cccc2ccccc12 (centres undefined)	none (no result: Scp-1 inhibitor)
CCCC(=O)Nc1ccc2nc(SCC(=O)Nc3ccc(N4CCOCC4)c(Cl)c3)sc2c1	none
Cc1cc(C(=O)N2CCCC(C)(C(=O)NS(=O)(=O)C3CC3)C2)nn1C(C)(C)C (centres undefined)	none (no result: Scp-1 inhibitor)
O=C(C[C@@H]1CC[C@H](NC(=O)c2ccc3c(c2)OCO3)[C@@H](CO)O1)NCc1ccc(F)cc1	none (no result: STEP inh, Scp-1 inhibitor, DNMT1 block)
O=C(NCCO)c1ccc2nc(-c3ccco3)c(-c3ccco3)nc2c1	SUMO1-SIM PPI 43.5, DNMT1 block 58.4 | DNMT1 confirm inactive | Beacon interf inactive
Cc1ccccc1N(C)S(=O)(=O)c1nnc(NC(=O)c2ccco2)s1	DNMT1 block 54 | DNMT1 confirm inactive | Beacon interf inactive
CC(=O)Nc1ccc(NC(=O)c2cc(-c3ccc(C)c(C)c3O)n[nH]2)cc1	none
Cc1[nH]n(-c2ncc(-c3ccc(Cl)cc3)s2)c(=O)c1C(c1ccc(Cl)cc1)C(C#N)C#N (centres undefined)	DNMT1 block 83 | DNMT1 confirm inactive | Beacon interf inactive
COc1ccc2nc(N3C(=O)/C(=C/c4ccc(Cl)cc4)NC3=S)sc2c1	DNMT1 block 100 | DNMT1 confirm inactive | Beacon interf inactive
CCCc1cc(=O)n(-c2nc3ccccc3s2)[nH]1	none
CN(C)CCNC(=O)C1(O)c2cc(Br)ccc2NC(=O)N1c1ccc(Cl)cc1 (centres undefined)	none
CCOc1ccc(-c2noc([C@@H]3O[C@H](CO)[C@@H](O)[C@H]3O)n2)cc1	none (no result: Scp-1 inhibitor)
CCCCc1nc2sc3c(SCC(=O)NCc4ccco4)ncnc3c2c2c1CCC2	DNMT1 block 78.2 | DNMT1 confirm inactive | Beacon interf inactive
COc1ccc(Cn2c(-c3ccccc3)nc3c(c(=O)c4ccccc4n3C)c2=O)cc1	none
Cc1ccc(S(=O)(=O)N(CC(=O)N/N=C/c2cccc(Cl)c2)c2cccc3cccnc23)cc1	DNMT1 block 52.6 | DNMT1 confirm inactive | Beacon interf inactive
Cc1ccc(NC(=O)COC(=O)c2cc(C)nc3ccccc23)c([N+](=O)[O-])c1	DNMT1 block 63.8 | DNMT1 confirm inactive | Beacon interf inactive
O=C(/C=C/c1ccco1)Nc1cccc(C(=O)Nc2ccccc2C(=O)O)c1	SUMO1-SIM PPI 53, Scp-1 inhibitor 58, DNMT1 block 86 | DNMT1 confirm inactive | Beacon interf inactive
CSc1nnc(C)c(=O)n1COC(=O)COc1ccc(Cl)cc1	DNMT1 block 109.7 | DNMT1 confirm inactive | Beacon interf inactive
Cc1c(C=C(C#N)c2ccc([N+](=O)[O-])cc2)c(=O)n(-c2ccccc2)n1C	none
Cc1cccc(C)c1OCc1cn(CC(=O)c2ccc(O)cc2)nn1	DNMT1 block 58.1 | DNMT1 confirm inactive | Beacon interf inactive
C/C(Cc1ccccc1)=N\NC(=O)CNC(=O)COc1ccccc1	none
Cc1cc(-c2ccc([N+](=O)[O-])cc2)cc(C)n1	none
CCNc1ccc(Br)cc(C(=O)/C=C/c2ccc3c(c2)OCO3)c1=O	LMPTP inh 54, DNMT1 block 89 | DNMT1 confirm inactive | Beacon interf inactive
Cc1cccc(NC(=O)c2cc3c(=O)n4ccccc4nc3n(CC(C)C)c2=N)c1	DNMT1 block 62 | DNMT1 confirm inactive | Beacon interf inactive
Cc1cc2c(cc1C)[n+](C)cn2CC(O)COCc1ccccc1 (centres undefined)	none
CN(C)CCN(C)C1CN(Cc2ccc(F)cc2)S(=O)(=O)C1 (centres undefined)	none (no result: Scp-1 inhibitor)
CCCCn1c(-c2ccc(Cl)c(Cl)c2)nc2cc3[nH]c(=O)c(C(C)C)nc3cc21	DNMT1 block 53 | DNMT1 confirm inactive | Beacon interf inactive
Cc1ccc(-c2csc3nnc(SCC(=O)Nc4nsc(-c5ccccc5)n4)n23)cc1	none
Cn1ccc2c(-c3cccc(C=O)c3)cc3c(c21)C1CCC3O1 (centres undefined)	none (no result: Scp-1 inhibitor)
O=C(c1ccccc1)c1ccc2nc(-c3ccco3)c(-c3ccco3)nc2c1	SUMO1-SIM PPI 51.9, LMPTP inh 75.2, Scp-1 inhibitor 66.1, DNMT1 block 100.9 | DNMT1 confirm inactive | Beacon interf inactive
CC1CCc2ccccc2N1CC(=O)Nc1cccc(S(=O)(=O)N2CCCC2)c1 (centres undefined)	none
Cc1ccc(/C=N/Nc2ccnc3cc(Cl)ccc23)c(C)c1	DNMT1 block 62 | DNMT1 confirm inactive | Beacon interf inactive
CC1(C(=O)NCc2ccc3c(c2)OCO3)CCN1C(=O)Cc1ccc(Cl)cc1Cl (centres undefined)	none (no result: Scp-1 inhibitor)
ClC(Cl)(Cl)c1nc(N/N=C/c2ccncc2)c2ccccc2n1	DNMT1 block 55 | DNMT1 confirm inactive | Beacon interf inactive
COc1ccc2ccccc2c1C(O)c1nccn1C (centres undefined)	DNMT1 block 62 | DNMT1 confirm inactive | Beacon interf inactive
CCCCn1nnnc1C1(C)CCC(=O)N1Cc1ccco1 (centres undefined)	none (no result: STEP inh, Scp-1 inhibitor, DNMT1 block)
O=C(NCC(=O)N1CCCCCCC1)c1ccc(Cl)c(Cl)c1	none (no result: Scp-1 inhibitor)
CCOC(=O)c1nn(-c2ccc(C)cc2)c(=O)cc1OCC(=O)Nc1cccc(OC)c1	none
CCOC(=O)c1nn(-c2ccc(F)cc2)c(=O)cc1OCC(=O)Nc1ccc(OCC)cc1	DNMT1 block 69 | DNMT1 interf DR inactive | DNMT1 confirm 80 | Beacon interf inactive
O=C(O)c1ccc(C(=O)c2ccc3c(c2)C(=O)N(CCO)C3=O)cc1	DNMT1 block 88.2 | DNMT1 confirm inactive | Beacon interf inactive
COc1ccc(OCC(=O)Nc2cccc(-c3nc4ccccc4o3)c2)cc1	none
Cc1nc(NC(=O)COC(=O)/C=C/c2ccco2)c(Cl)cc1Cl	none
COc1ccc(C)cc1N=Nc1ccc(O)c2ncccc12	none
